For 16 molecules, IC50 results are on record in ChEMBL document CHEMBL1126550, “Nanomolar-affinity, non-peptide oxytocin receptor antagonists” (J Med Chem, 1993).

In one experiment the target is T1, Oxytocin receptor (Rattus norvegicus, UniProt P70536).
T1 sequence (P70536 whole entry): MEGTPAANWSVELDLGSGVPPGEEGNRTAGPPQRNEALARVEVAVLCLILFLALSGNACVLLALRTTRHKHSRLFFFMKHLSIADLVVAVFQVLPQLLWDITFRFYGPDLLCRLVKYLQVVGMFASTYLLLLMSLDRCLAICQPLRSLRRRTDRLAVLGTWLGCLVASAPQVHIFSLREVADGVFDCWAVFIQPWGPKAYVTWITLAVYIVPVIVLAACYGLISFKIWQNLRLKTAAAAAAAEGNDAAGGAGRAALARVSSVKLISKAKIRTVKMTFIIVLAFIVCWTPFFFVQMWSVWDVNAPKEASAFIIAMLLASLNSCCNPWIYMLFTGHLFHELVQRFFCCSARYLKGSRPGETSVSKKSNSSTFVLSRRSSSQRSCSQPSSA
The experiment can be described thus: Inhibition of radioligand [3H]oxytocin binding at the oxytocin (OT) receptor in rat uterine tissue. In short, it runs like this:
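Uteri taken from rats given diethylstilbestrol dipropionate (0.3 mg/kg ip, 18–24 h before), crude membranes. 1 nM [3H]OT (30–60 Ci/mmol), equilibrium 60 min at 22 °C in 50 mM Tris-HCl, 5 mM MgCl2, 0.1% BSA, pH 7.4. Nonspecific binding with 1 mM unlabeled OT. Filtered on glass fiber. Initial single-concentration screen, then IC50 from seven concentrations by linear regression.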

Another experiment deals with Vasopressin V2 receptor (Rattus norvegicus, UniProt Q00788). In words: Inhibition of radioligand [3H]-AVP binding to the vasopressin V2 receptor in rat kidney tissue. The essentials: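 [3H]AVP (80–90 Ci/mmol) at 2 nM competed on crude membranes from male rat kidney medulla (V2 sites). Equilibrium 30 min at 30 °C in 100 mM Tris-HCl, 5 mM MgCl2, 0.1% BSA, 50 μM PMSF, 50 μg/mL bacitracin, pH 8.0. Nonspecific binding with 10 μM unlabeled AVP. Glass-fiber filtration. IC50 by linear regression of % inhibition vs log concentration, seven concentrations.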

In a further experiment the target is Vasopressin V1 receptor (Rattus norvegicus, UniProt P48974+P30560). In words: Inhibition of radioligand [3H]AVP binding to the vasopressin V1 receptor in rat liver tissue. The essentials: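 Crude membranes from male rat liver (V1 sites) competed with 1 nM [3H]AVP (80–90 Ci/mmol). Equilibrium 30 min, 30 °C, buffer 100 mM Tris-HCl, 5 mM MgCl2, 0.1% BSA, 50 μM PMSF, 50 μg/mL bacitracin, pH 8.0. 10 μM unlabeled AVP for nonspecific binding. Filtration through glass-fiber filters. IC50 from linear regression over seven concentrations.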

Vasopressin V2 receptor, sequence (Q00788 whole entry): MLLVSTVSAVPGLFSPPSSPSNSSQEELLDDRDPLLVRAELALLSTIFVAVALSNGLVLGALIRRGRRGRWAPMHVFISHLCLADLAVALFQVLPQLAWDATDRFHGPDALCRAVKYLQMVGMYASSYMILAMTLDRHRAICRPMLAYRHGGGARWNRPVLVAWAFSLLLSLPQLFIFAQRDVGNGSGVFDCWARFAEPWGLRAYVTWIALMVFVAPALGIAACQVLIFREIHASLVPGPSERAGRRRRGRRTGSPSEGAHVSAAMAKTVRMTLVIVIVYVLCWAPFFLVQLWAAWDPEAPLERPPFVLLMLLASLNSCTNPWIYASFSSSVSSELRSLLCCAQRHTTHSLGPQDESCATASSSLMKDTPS

Consider `CC1(C)[C@@H]2CC[C@@]1(CS(=O)(=O)N1CCC3(CCc4ccccc43)CC1)[C@@H](NC(=O)C(CCS(C)(=O)=O)NC(=O)CN)C2` (stereo partly drawn), for which the IC50 at Oxytocin receptor turned out to be 4.1 nM; on Vasopressin V2 receptor it was 1100 nM; at Vasopressin V1 receptor it was 440 nM.

Consider `CC1(C)[C@@H]2CC[C@@]1(CS(=O)(=O)N1CCC3(CCc4ccccc43)CC1)[C@@H](NC(=O)C1CCCCC1)C2`, for which the results for the IC50 on Oxytocin receptor, on Vasopressin V2 receptor and at Vasopressin V1 receptor were 650 nM, over 10000 nM and 10000 nM, respectively.

On to `CC1(C)[C@@H]2CC[C@@]1(CS(=O)(=O)N1CCC3(CCc4ccccc43)CC1)[C@@H](NC(=O)CCc1cccnc1)C2`, for which the IC50 at Oxytocin receptor was 180 nM; on Vasopressin V2 receptor, over 3000 nM; on Vasopressin V1 receptor it was over 3000 nM.

On to `CC1(C)[C@@H]2CC[C@@]1(CS(=O)(=O)N1CCC3(CCc4ccccc43)CC1)[C@@H](N1C(=O)CN(CCCn3ccnc3)C1=O)C2`, for which the results for the IC50 on Oxytocin receptor, on Vasopressin V2 receptor and on Vasopressin V1 receptor were 19 nM, 1900 nM and 500 nM, respectively.

Turning to `CC1(C)[C@@H]2CC[C@@]1(CS(=O)(=O)N1CCC3(CCc4ccccc43)CC1)[C@@H](NC(=O)[C@@H](Cc1c[nH]cn1)NC(=O)CCC(N)=O)C2`, the half-maximal inhibitory concentration (IC50) at Oxytocin receptor was found to be 32 nM; on Vasopressin V2 receptor it was 3000 nM; at Vasopressin V1 receptor it was 3000 nM.

On to `CC(C)[C@@H](N)C(=O)N[C@H]1C[C@H]2CC[C@]1(CS(=O)(=O)N1CCC3(CCc4ccccc43)CC1)C2(C)C`, for which the IC50 on Oxytocin receptor was 110 nM; at Vasopressin V2 receptor, over 3000 nM; on Vasopressin V1 receptor it was 3000 nM.

For the molecule `CC1(C)[C@@H]2CC[C@@]1(CS(=O)(=O)N1CCC3(CCc4ccccc43)CC1)[C@@H](N1C(=O)CN(CC#N)C1=O)C2`, the IC50 on Oxytocin receptor amounted to 4.2 nM; on Vasopressin V2 receptor it was 1700 nM; on Vasopressin V1 receptor, 530 nM.

As to `CC1(C)[C@@H]2CC[C@@]1(CS(=O)(=O)N1CCC3(CCc4ccccc43)CC1)[C@@H](NC(=O)CCN)C2`, the results for the IC50 at Oxytocin receptor, on Vasopressin V2 receptor and on Vasopressin V1 receptor were 140 nM, 9600 nM and 1000 nM, respectively.

With `CC1(C)[C@@H]2CC[C@@]1(CS(=O)(=O)N1CCC3(C=Cc4ccccc43)CC1)[C@@](O)(CCNC(=O)c1ccccc1)C2`, the figures for the IC50 on Oxytocin receptor, on Vasopressin V2 receptor and at Vasopressin V1 receptor were 220 nM, 23000 nM and 4600 nM, respectively.

`CC1(C)[C@@H]2CC[C@@]1(CS(=O)(=O)N1CCC3(CCc4ccccc43)CC1)[C@@H](N1C(=O)CC(CC(=O)O)C1=O)C2` (stereo partly drawn): the IC50 was 30 nM at Oxytocin receptor, 2500 nM at Vasopressin V2 receptor and 1600 nM at Vasopressin V1 receptor.

`CC1(C)[C@@H]2CC[C@@]1(CS(=O)(=O)N1CCC3(CCc4ccccc43)CC1)[C@@H](NC(=O)CCCc1ccccc1)C2`: the IC50 at Oxytocin receptor is 570 nM; at Vasopressin V2 receptor, over 10000 nM; at Vasopressin V1 receptor, over 1000 nM.

As for `CC1(C)[C@@H]2CC[C@@]1(CS(=O)(=O)N1CCC3(C=Cc4ccccc43)CC1)[C@@](O)(CC#N)C2`, the results for the IC50 on Oxytocin receptor, at Vasopressin V2 receptor and on Vasopressin V1 receptor were 770 nM, over 10000 nM and over 10000 nM, respectively.

`CC1(C)[C@@H]2CC[C@@]1(CS(=O)(=O)N1CCC3(CCc4ccccc43)CC1)[C@@H](N1C(=O)CCC1C(=O)O)C2` (stereo partly drawn): the IC50 was 270 nM on Oxytocin receptor, over 3000 nM at Vasopressin V2 receptor and over 3000 nM at Vasopressin V1 receptor.

Regarding `CC1(C)[C@@H]2CC[C@@]1(CS(=O)(=O)N1CCC3(C=Cc4ccccc43)CC1)[C@@](O)(CNC(=O)c1ccncc1)C2`, the values for the IC50 on Oxytocin receptor, on Vasopressin V2 receptor and on Vasopressin V1 receptor were 180 nM, 10000 nM and 1200 nM, respectively.

As for `CC1(C)[C@@H]2CC[C@@]1(CS(=O)(=O)N1CCC3(CCc4ccccc43)CC1)[C@@H](NC(=O)N(CCC(=O)O)CCc1c[nH]cn1)C2`, the IC50 on Oxytocin receptor is 23 nM; at Vasopressin V2 receptor it was 8600 nM; on Vasopressin V1 receptor it was 4000 nM.

As for `CC(C)[C@H](N)C(=O)NC[C@@]1(O)C[C@H]2CC[C@]1(CS(=O)(=O)N1CCC3(C=Cc4ccccc43)CC1)C2(C)C`, the IC50 amounted to 43 nM on Oxytocin receptor, 4900 nM at Vasopressin V2 receptor and 290 nM at Vasopressin V1 receptor.
